In ChEMBL document CHEMBL3091393, “Antioxidant activities of 5-hydroxyoxindole and its 3-hydroxy-3-phenacyl derivatives: the suppression of lipid peroxidation and intracellular oxidative stress” (Bioorg Med Chem, 2013):
Calls of active or inactive are those of the source. The calls are words filed in the database; no cut-off is given here.

Key:
[1] = system: HL-60; assay: Cytotoxicity against human HL60 cells assessed as reduction of cell viability at 100 uM after 24 hrs by trypan blue dye exclusion test; assay type: cell-based; settings: hl-60, 24 h
Summary of the method: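 HL60 cells at 1.0 × 10⁶/well exposed to compound (100 μM, 1% DMSO final) for 24 h at 37 °C, 5% CO2. Cells pelleted and resuspended in PBS(−). Viable cells counted by trypan blue exclusion on an automated counter.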

[2] = system: HL-60; assay: Antioxidant activity in human HL60 cells assessed as reduction of H2O2-induced intracellular oxidative stress at 10 uM after 1 hr using DCFH-DA by FACS analysis; assay type: functional, cell-based
Summary of the method: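 HL60 cells (RPMI-1640, 5% heat-inactivated FBS, 37 °C, 5% CO2) at 1.0 × 10⁶/well loaded with DCFH-DA (10 μM, 15 min), washed, then pretreated 1 h with compound (10 μM, 1% DMSO final). H2O2 (200 μM) added for 1 h; water for controls. Fluorescence (ex 488/em 530 nm) measured by flow cytometry on about 10,000 cells per sample.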

[3] = Octanol-water partition coefficient, logKOW of the compound; assay type: physicochemical; settings: read-out: log KOW
[4] = system: Liver microsome; assay: Antioxidant activity against tert-butylhydroperoxide-induced lipid peroxidation in rat liver microsomes after 20 mins by TBARS method; assay type: functional
Summary of the method: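 Kept on ice, then peroxidation started with tert-butylhydroperoxide (1 mM) and run 37 °C, 20 min. Stopped with BHT, then TCA/TBA at 85 °C for 20 min. TBARS read as A535−A600. IC50 is the mean of 3 independent trials.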

[5] = system: Radical scavenging activity; assay: Antioxidant activity assessed as DPPH free radical scavenging activity by spectroscopic analysis; assay type: functional

Row | logP [3] | IC50 [4] [µM] | Compound | Activity [1] | Activity [2] | Activity [5] [×10³ /M/s]
1 | 1.91 | 150 | N#Cc1ccc(C(=O)CC2(O)C(=O)Nc3ccc(O)cc32)cc1 (stereo not given) | Toxic | Active | 1.7
2 | 2.2 | 160 | Cc1ccc(C(=O)CC2(O)C(=O)Nc3ccc(O)cc32)cc1 (stereo not given) | Non-toxic | Active | 1.8
3 | 2.45 | 120 | O=C(CC1(O)C(=O)Nc2ccc(O)cc21)c1ccc(Cl)cc1 (stereo not given) | Toxic | Active | 2.4
4 | 2.55 | 75 | O=C(CC1(O)C(=O)Nc2ccc(O)cc21)c1ccc(Br)cc1 (stereo not given) | Toxic | Active | 1.2
5 | 2.81 | 55 | O=C(CC1(O)C(=O)Nc2ccc(O)cc21)c1ccc(I)cc1 (stereo not given) | – | Active | 2.2
6 | 1.93 | 95 | O=C(CC1(O)C(=O)Nc2ccc(O)cc21)c1ccc(F)cc1 (stereo not given) | Toxic | Active | 1.5
7 | 1.74 | 225 | COc1ccc(C(=O)CC2(O)C(=O)Nc3ccc(O)cc32)cc1 (stereo not given) | Non-toxic | Active | 1.5

Continued, compound first:

Row | Compound | logP [3] | IC50 [4] [µM] | Activity [1] | Activity [2] | Activity [5] [×10³ /M/s]
8 | O=C1Cc2cc(O)ccc2N1 | 0.7 | 300 | Non-toxic | Active | 9.2
9 | CC(=O)CC1(O)C(=O)Nc2ccc(O)cc21 (stereo not given) | 0.44 | > 300 | Non-toxic | inactive | 0.74
10 | Oc1nc(O)c2nc(O)[nH]c2n1 [URIC ACID] | – | > 300 | – | inactive | 0.63
11 | O=C(CC1(O)C(=O)Nc2ccc(O)cc21)c1ccc([N+](=O)[O-])cc1 (stereo not given) | 1.85 | 40 | – | Active | 2.5
12 | O=C(CC1(O)C(=O)Nc2ccc(O)cc21)c1ccc(C(F)(F)F)cc1 (stereo not given) | 2.89 | 80 | – | Active | 1.6
13 | O=C(CC1(O)C(=O)Nc2ccc(O)cc21)c1ccccc1 (stereo not given) | 1.07 | 240 | Non-toxic | Active | 1.9
